Compounds with a hit are over-represented: about 1.8% of the library has one in this group of screens.
PABP polyA inh – PABP poly(A) RNA binding inhibitors, primary screen, biochemical, fluorescence polarization, uHTS | calls only at 35 µM | 1% of 290,000 active | Polyadenylate-binding protein 1 (Homo sapiens), P11940;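 note: calls also rest on retests at 20 µM and on dose response follow-up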
SKN-1 block – suppressors of acrylamide-induced Pgst-4::GFP reporter in worms, primary screen, SKN-1 inhibitor project, whole organism, uHTS, GFP/RFP fluorescence ratio, strain VP596; C. elegans VP596 Pgst-4::GFP/RFP ratio, 24 h; AID 624304, 2012; 0.49% of 360,000 active; inhibition, % at 21.8 µM;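 active = interference check ratio from 0.5 to 1.5 plus GFP to RFP signal ratio inhibition reaching or exceeding a fixed threshold, cut at about 30% in these data, passing the limit was not always enough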
eIF4H FP inh – human eIF4H binding inhibitors, primary screen, translation initiation inhibitor project, biochemical, uHTS, fluorescence polarization; inhibition, % at 35 µM; eIF4H fluorescence polarization binding assay; AID 2012, 2009; 0.94% of 290,000 active;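 note: calls also rest on retests at 20 µM and on dose response follow-up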
MT1-MMP act inh – blockers of MT1-MMP proenzyme processing, primary screen, HT1080 RFP-PRO-GFP cells, GFP/RFP fluorescence; AID 651647, 2012; Matrix metalloproteinase-14 (Homo sapiens), P50281; GFP/RFP ratio fluorescence, overnight; percent of plate control window, DMSO zero; 0.061% of 360,000 active; GFP/RFP ratio change, % at 20 µM;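 active = GFP/RFP ratio change of at least 30% with cell ATP level not reduced by more than half and red fluorescence within 50% of control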
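Material: RFP-PRO-GFP reporter HT1080 cells. Dosing: single-point 20 µM compound, 1% DMSO. Controls: DMSO and RFP-L50D-GFP cell wells. Timing: cells overnight before dosing, compound overnight, 37 °C, 5% CO2. Measure: GFP/RFP fluorescence ratio.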
MLLE-PAM2 inh – inhibitors of PABP1 MLLE–PAM2 peptide binding, primary screen, biochemical, fluorescence polarization, FITC-PAM2, GST-MLLE; 0.36% of 360,000 active; AID 588489, 2011; inhibition, % at 20 µM; Polyadenylate-binding protein 1 (Homo sapiens), P11940; in the data active = inhibition above about 35%, passing the limit was not always enough
Of the large screens only hits and unclear results are named; the others gave an inactive call; ! = not active in a repeat. Unless noted, the rule behind the calls is not given here.

COc1ccc(Cc2nnc(SCC(=O)Nc3ccccc3)[nH]c2=O)cc1	none (no result: PABP polyA inh, eIF4H FP inh)
Nc1c(C(=O)N/N=C/c2cccnc2)oc2nc(-c3ccccc3)cc(-c3ccco3)c12	PABP polyA inh inconclusive, eIF4H FP inh inconclusive
COc1cc(CNC(C)(C)CO)cc(Br)c1OCc1ccc(Cl)cc1Cl	none
CCC(C)Cn1c(C(C)O)nc2ccccc21 (stereo unspecified)	eIF4H FP inh active
Cc1oc(C)c2c(=O)ccc3c(c12)OC(N)=C(C#N)C3c1ccccc1 (stereo unspecified)	SKN-1 block 48
COC(=O)CSc1ncnc2c1sc1nc3c(cc12)COC(C)(C)C3	eIF4H FP inh active
O=C(/C=C/c1ccccn1)c1cc(Cl)cc(Cl)c1O	none
CCCNC(=O)C1(C)CCN(C(=O)c2ccc(OC(F)F)cc2)C1 (stereo unspecified)	none (no result: PABP polyA inh, eIF4H FP inh)
Cc1cn([C@H]2C[C@H](O)[C@@H](CCC(=O)NCC3CCCO3)O2)c(=O)[nH]c1=O (stereo partly specified)	none (no result: PABP polyA inh, eIF4H FP inh)
FC(F)(F)C1=CC(c2ccc(Cl)cc2)=NCCN1	SKN-1 block 36
O=C(NCc1nnnn1-c1ccc(F)cc1)c1cc2ccccc2o1	none (no result: PABP polyA inh, eIF4H FP inh)
CCOc1cc(-c2cc(-c3ccc(C)cc3)nc(N)c2C#N)ccc1O	PABP polyA inh active, eIF4H FP inh 58
O=C(COC(=O)C12CC3CC(CC(O)(C3)C1)C2)Nc1cccc(Br)c1	SKN-1 block 38 (no result: PABP polyA inh, eIF4H FP inh)
CC(C)SCC(=O)Nc1ncc2c(n1)-c1ccccc1CC2	eIF4H FP inh 76
Brc1ccc(Oc2nnnn2-c2ccccc2)cc1	SKN-1 block 37
C=CCN1C=C2C(=O)C(C)(OC(=O)c3cccs3)C(=O)C=C2C=C1CCCC(=O)OC (stereo unspecified)	none
Clc1ccc(-c2csc(-c3cccnc3)n2)s1	SKN-1 block 91.9
O=C(CN1C(=O)/C(=C/c2ccco2)SC1=S)Nc1ccc(O)c(C(=O)O)c1	PABP polyA inh active, eIF4H FP inh 81.2
C(=N\N1CCN(Cc2ccccc2)CC1)/c1ccc(-c2ccccc2)cc1	none
Brc1ccc(-c2nnc(-c3cccnc3)o2)cc1	SKN-1 block 48 (no result: PABP polyA inh, eIF4H FP inh)
Clc1ccc2nc(-c3cccc(Br)c3)c(Cc3ccsc3)n2c1	none (no result: PABP polyA inh, eIF4H FP inh)
COc1cccc(CN2CCC(C(=O)N3CCN(c4ccccc4F)CC3)CC2)c1	eIF4H FP inh 61
CNc1ccccc1C(=O)OCC(=O)N(CCOC)c1c(N)n(CC(C)C)c(=O)[nH]c1=O	none (no result: PABP polyA inh, eIF4H FP inh)
CCc1ccccc1NC(=O)c1cccc(NC(=O)/C=C/c2ccco2)c1	none
CC(O)(c1ccccc1)c1nc(-c2cccc(C#N)c2)cs1 (stereo unspecified)	none (no result: PABP polyA inh, eIF4H FP inh)
COC(=O)c1ccccc1NC(=O)c1ccc2c(c1)OCCO2	none
CC[n+]1cc(-c2ccccc2)nc(N2CCOCC2)n1	PABP polyA inh active
O=C(CN1CCN(C(=O)CNC(=O)c2ccc3c(c2)OCO3)CC1)Nc1ccc(F)cc1	none (no result: PABP polyA inh, eIF4H FP inh)
CC(=O)NS(=O)(=O)c1ccc(Nc2ccc([N+](=O)[O-])c3nonc23)cc1	SKN-1 block 35.4
O=C(C1CC(c2cccc(Br)c2)=NO1)N1CCc2ccccc2C1 (stereo unspecified)	eIF4H FP inh 53.2
CCC12C(=Nc3c(Cl)cccc31)C[C@@H]1CCN3C(=O)CCC[C@H]2[C@H]13 (stereo partly specified)	none (no result: PABP polyA inh, eIF4H FP inh)
Clc1cccc(-c2nc3ccc(Br)cn3c2Cc2ccsc2)c1	SKN-1 block 35.8 (no result: PABP polyA inh, eIF4H FP inh)
CCCNC(=O)OCC12CC3CC(CC(C3)C1)C2	none
Cc1cc2c(c(=O)o1)C(c1ccc([N+](=O)[O-])o1)C(C#N)=C(N)O2 (stereo unspecified)	PABP polyA inh active, eIF4H FP inh 93
CC(=O)c1cccc(S(=O)(=O)NC2CCSc3ccccc32)c1 (stereo unspecified)	MLLE-PAM2 inh 47
Cc1[nH]nc(SCC(=O)NCc2ccccc2)c1[N+](=O)[O-]	none
Fc1ccc(NC(=S)Nc2ccc(Br)cc2)cc1	MLLE-PAM2 inh 40
NC(=S)N=Nc1c(O)[nH]c2cc(F)c(F)cc12	MLLE-PAM2 inh 40
CCOC(=O)c1[nH]cnc1N=Nc1c(O)ccc2ccccc12	eIF4H FP inh inconclusive, MLLE-PAM2 inh 51
COc1cccc(CC(=O)N2CCN(c3ccccc3[N+](=O)[O-])CC2)c1	PABP polyA inh active, eIF4H FP inh 52
COc1cc(CNC(C)c2ccccc2)cc(Br)c1OCc1ccccc1 (stereo unspecified)	none
C=CCN(c1ccc(C(=O)NC(C)C)cc1)S(C)(=O)=O	SKN-1 block 47.3
Cc1ccnc(NC(=S)NC(=O)/C=C/c2ccco2)c1	none
Cc1nc2ccc(NC(=O)c3ccccc3)cc2s1	none
CCCCC1=CC2=C(c3ccco3)C(=O)C(C)(OC(=O)c3ccc(OC)cc3)C(=O)C2=CN1CCOC (stereo unspecified)	PABP polyA inh inconclusive, eIF4H FP inh inconclusive
CCOC(=O)C1=CN(Cc2cccc(-c3ccc4c(c3)OCO4)c2)S(=O)(=O)N(C)C1C (stereo unspecified)	none (no result: PABP polyA inh, eIF4H FP inh)
C[C@H]1CN(C2CCCCC2)C(=O)[C@@H]1CC(=O)Nc1ccccc1	none (no result: PABP polyA inh, eIF4H FP inh)
CC/C(=C\c1ccc(N(C)C)cc1)c1ccncc1	SKN-1 block 67 (no result: PABP polyA inh, eIF4H FP inh)
Cc1nnc(NC(=O)c2ccc(F)c(S(=O)(=O)N3CCCCC3)c2)s1	none
O=C(/C=C/c1ccco1)NC(=S)Nc1ccc(Cl)cn1	PABP polyA inh active
O=C(O)CCC(=O)N1CCc2cc(S(=O)(=O)NCc3ccc(Cl)cc3)ccc21	none
COc1ccc(NC(=O)C2Cc3c(-c4ccc(Cl)cc4)ccnc3O2)cn1 (stereo unspecified)	none (no result: PABP polyA inh, eIF4H FP inh)
Cc1cc(C(=O)CSc2nc3ccccc3[nH]2)c(C)n1CC1CCCO1 (stereo unspecified)	none
O=C(c1ccc2ccccc2c1)c1cccc(F)c1C(=O)O	none (no result: PABP polyA inh, eIF4H FP inh)
CN(C)c1ccc(NC(=O)CSc2nnc(-c3ccco3)c(-c3ccco3)n2)cc1	PABP polyA inh active, eIF4H FP inh 93.0
O=C(Nc1ccc2c(c1)OCO2)c1ccc2sc([C@@H]3O[C@H](CO)[C@@H](O)[C@H]3O)nc2c1	none (no result: PABP polyA inh, eIF4H FP inh)
O=C(/C=C/c1ccc(Cl)cc1Cl)NC(=S)Nc1ccccn1	SKN-1 block 37.6

From PubChem
